Reference: ChEMBL document CHEMBL2311388, “Carbamoyl pyridone HIV-1 integrase inhibitors. 2. Bi- and tricyclic derivatives result in superior antiviral and pharmacokinetic profiles” (J Med Chem, 2013)

Assays:
[1] = tested on: Human immunodeficiency virus 1; assay: Selectivity ratio of IC50 for RAL-resistant HIV1 harboring integrase Y143R mutant to IC50 for wild type HIV1 3B; type: functional
[2] = tested on: Human immunodeficiency virus 1; assay: Selectivity ratio of IC50 for RAL-resistant HIV1 harboring integrase Q148K mutant to IC50 for wild type HIV1 3B; type: functional
[3] = (§1) Volume of distribution at steady state in rat at 1 mg/kg, iv and 5 mg/kg, po; type: ADME, organism-based; settings: in vivo, read-out: Vdss
[4] = Ratio of plasma concentration in rat after 24 hrs to IC50 for wild type HIV1 3B infected in human MT4 cells in presence of human serum albumin; type: ADME, cell-based; settings: mt4, 24 h
[5] = tested on: Human immunodeficiency virus 1; assay: Selectivity ratio of IC50 for RAL-resistant HIV1 harboring integrase N155H mutant to IC50 for wild type HIV1 3B; type: functional
[6] = Half life in rat at 1 mg/kg, iv and 5 mg/kg, po; type: ADME, organism-based; settings: in vivo
[7] = tested on: Human immunodeficiency virus 1; assay: Selectivity ratio of IC50 for wild type HIV1 3B infected in human MT4 cells in presence of human serum albumin to IC50 for wild type HIV1 3B infected in human MT4 cells; type: functional
[8] = Cytotoxicity against human MT4 cells assessed as growth inhibition after 4 days by MTT assay; type: cell-based
Procedure, shortened: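 MT-4 cells; values given as mean ± s.d. of three independent experiments.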

[9] = tested on: Human immunodeficiency virus 1; assay: Antiviral activity against wild type HIV1 3B infected in human MT4 cells assessed as cell viability by MTT assay in presence of human serum albumin; type: functional, organism-based; settings: Human immunodeficiency virus 1, 3B
Procedure, shortened: (§2)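 HIV-1 replication in MT-4 cells read by MTT. Values are mean ± s.d. of three independent experiments. The protein-adjusted value is derived from the MT-4/MTT IC50 and the shift seen with human serum albumin. Detailed conditions are those of the earlier paper in the series.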

[10] = tested on: Human immunodeficiency virus 1; assay: Antiviral activity against wild type HIV1 3B infected in human MT4 cells assessed as cell viability by MTT assay; type: functional, organism-based; settings: Human immunodeficiency virus 1, 3B; procedure, shortened: as §2
[11] = Oral bioavailability in rat at 5 mg/kg; type: ADME, organism-based; settings: in vivo
[12] = Total clearance in rat at 1 mg/kg, iv and 5 mg/kg, po; type: ADME, organism-based; settings: in vivo
Rattus norvegicus = assay: as §1; type: ADME, organism-based; settings: in vivo

| SMILES | Ratio IC50 [1] | Ratio IC50 [2] | Vd [3] | Ratio [4] | Ratio IC50 [5] | half-life [6] | Ratio IC50 [7] | CC50 at 96 h [8] | IC50 [9] | IC50 [10] | bioavailability [11] | clearance [12] | Vdss (Rattus norvegicus) |
| --- | --- | --- | --- | --- | --- | --- | --- | --- | --- | --- | --- | --- | --- |
| COC(=O)c1[nH]cc(C(=O)NCc2ccc(F)cc2)c(=O)c1O | 1.5 | 200 | 0.2 L/kg | 3.4 | 21 | 4.7 h | 12 |  |  |  |  |  |  |
| CN(C)C(=O)CN1CCn2cc(C(=O)NCc3ccc(F)cc3)c(=O)c(O)c2C1=O |  |  |  |  |  |  | 2.4 | > 200000 nM | 62 nM | 26 nM |  |  |  |
| CC(C)OCCn1ccn2cc(C(=O)NCc3ccc(F)cc3)c(=O)c(O)c2c1=O |  | 39 |  |  |  |  | 4.4 | 49000 nM | 19 nM | 4.3 nM |  |  |  |
| CC(C)OCCN1CCn2cc(C(=O)NCc3ccc(F)cc3)c(=O)c(O)c2C1=O |  | 9.9 |  |  |  |  | 3.1 | 30000 nM | 13 nM | 4.2 nM |  |  |  |
| O=C(NCc1ccc(F)cc1)c1cn2ccn(CCOc3ccccc3)c(=O)c2c(O)c1=O |  | >250 |  |  |  |  | 11 | 2400 nM | 48 nM | 4.4 nM |  |  |  |
| O=C(NCc1ccc(F)cc1)c1cn2c(c(O)c1=O)C(=O)N(CCOc1ccccc1)CC2 |  | 17 |  |  |  |  | 9.5 | 10000 nM | 65 nM | 6.8 nM |  |  |  |
| O=C(NCc1ccc(F)cc1)c1cn2ccn(C3CCCCC3)c(=O)c2c(O)c1=O |  | >250 |  |  |  |  | 13 | > 200000 nM | 156 nM | 12 nM |  |  |  |
| O=C(NCc1ccc(F)cc1)c1cn2c(c(O)c1=O)C(=O)N(C1CCCCC1)CC2 |  | >250 |  |  |  |  | 4.4 | > 240000 nM | 29 nM | 6.5 nM |  |  |  |
| COCCN1C(=O)c2c(O)c(=O)c(C(=O)NCc3ccc(F)cc3)cn2CC1O (configuration not stated) | 1.5 | 2.1 | 0.14 L/kg | 117 | 1.5 | 7.6 h | 3.7 | 83000 nM | 14.1 nM | 3.8 nM | 14% | 0.24 mL/min/kg |  |
| COCCn1ccn2cc(C(=O)NCc3ccc(F)cc3)c(=O)c(O)c2c1=O | 1.6 | 35 |  | 2600 | 3.7 | 11 h | 17 | > 200000 nM | 27 nM | 1.6 nM | 40% | 0.02 mL/min/kg | 0.015 L/kg |
| COCCN1CCn2cc(C(=O)NCc3ccc(F)cc3)c(=O)c(O)c2C1=O | 1.5 | 18 | 0.12 L/kg | 27 | 1.5 | 3.4 h | 3.1 | 52000 nM | 18 nM | 5.9 nM | 41% | 0.51 mL/min/kg |  |
| O=C(NCc1ccc(F)cc1)c1cn2ccn(CCN3CCOCC3)c(=O)c2c(O)c1=O |  | >250 |  |  |  |  | 3 | 36000 nM | 20 nM | 6.6 nM |  |  |  |
| O=C(NCc1ccc(F)cc1)c1cn2c(c(O)c1=O)C(=O)N(CCN1CCOCC1)CC2 |  |  |  |  |  |  | 1.6 | 160000 nM | 34 nM | 21 nM |  |  |  |
| CN(C)C(=O)Cn1ccn2cc(C(=O)NCc3ccc(F)cc3)c(=O)c(O)c2c1=O |  |  |  |  |  |  | 4.1 | > 200000 nM | 144 nM | 35 nM |  |  |  |
| COCCN1CCCN2C(=O)c3c(O)c(=O)c(C(=O)NCc4ccc(F)cc4)cn3CC12 (racemic) |  | 5.7 |  |  |  |  | 3.9 | 9800 nM | 20.3 nM | 5.2 nM |  |  |  |
| CN1CCCCN2C(=O)c3c(O)c(=O)c(C(=O)NCc4ccc(F)cc4)cn3CC12 (racemic) |  | 4.2 |  |  |  |  | 4.9 | > 200000 nM | 31.4 nM | 6.4 nM |  |  |  |
| CC(C)CN1CCCCN2C(=O)c3c(O)c(=O)c(C(=O)NCc4ccc(F)cc4)cn3CC12 (racemic) |  | 3.2 |  |  |  |  | 17 | 13000 nM | 91.8 nM | 5.4 nM |  |  |  |
| CC(=O)N1CCCN2C(=O)c3c(O)c(=O)c(C(=O)NCc4ccc(F)cc4)cn3CC12 (racemic) |  |  |  |  |  |  | 2 | > 200000 nM | 58 nM | 29 nM |  |  |  |
| CS(=O)(=O)N1CCCN2C(=O)c3c(O)c(=O)c(C(=O)NCc4ccc(F)cc4)cn3CC21 (racemic) |  |  |  |  |  |  | 2.8 | > 220000 nM | 120 nM | 43 nM |  |  |  |
| O=C(NCc1ccc(F)cc1)c1cn2c(c(O)c1=O)C(=O)N1CCOC1C2 (racemic) |  | 19 |  |  |  |  | 52 | 72000 nM | 140 nM | 2.7 nM |  |  |  |
| O=C(NCc1ccc(F)cc1)c1cn2c(c(O)c1=O)C(=O)N1CCCOC1C2 (racemic) | 1.6 | 2.8 | 0.13 L/kg | 685 | 1.6 | 17 h | 7.9 | 18000 nM | 26.9 nM | 3.4 nM |  | 0.1 mL/min/kg |  |
| O=C(NCc1ccc(F)cc1)c1cn2c(c(O)c1=O)C(=O)N1CCCCOC1C2 (racemic) |  | 2.2 |  |  |  |  | 7.6 | 26000 nM | 22 nM | 2.9 nM |  |  |  |
| CC(C)N1CCN2C(=O)c3c(O)c(=O)c(C(=O)NCc4ccc(F)cc4)cn3CC21 (racemic) |  | 39 |  |  |  |  | 3.4 | 8000 nM | 7.8 nM | 2.3 nM |  |  |  |
| CN1CCCN2C(=O)c3c(O)c(=O)c(C(=O)NCc4ccc(F)cc4)cn3CC12 (racemic) |  | 4.7 |  |  |  |  | 4.3 | 20000 nM | 16.3 nM | 3.8 nM |  |  |  |
| CC(C)N1CCCN2C(=O)c3c(O)c(=O)c(C(=O)NCc4ccc(F)cc4)cn3CC21 (racemic) |  | 9.1 |  |  |  |  | 4.3 | 7200 nM | 32.3 nM | 7.5 nM |  |  |  |
| O=C(NCc1ccc(F)cc1)c1cn2c(c(O)c1=O)C(=O)N1CCCN(Cc3nccs3)C1C2 (racemic) |  | 4.2 |  |  |  |  | 3.9 | 2800 nM | 12.9 nM | 3.3 nM |  |  |  |
| COc1cc2c(cc1Cc1cccc(Cl)c1F)c(=O)c(C(=O)O)cn2[C@H](CO)C(C)C [ELVITEGRAVIR] | 1.8 | >1700 |  |  | 25 |  |  |  |  |  |  |  |  |
